Measured values: ChEMBL document CHEMBL4257566, “Design, synthesis and structure-based optimization of novel isoxazole-containing benzamide derivatives as FtsZ modulators” (Eur J Med Chem, 2018)
In brackets after ≈: the same amount, converted by molar mass. Activity calls are given as the source filed them. The calls are words filed in the database; no cut-off is given here.

Experiments:
Staphylococcus aureus [1] = assay: Antibacterial activity against Staphylococcus aureus; type: functional
In short: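 CLSI broth microdilution: log-phase bacteria added to 2-fold serial dilutions (64 to 0.125 µg/mL) in cation-adjusted Mueller-Hinton broth, incubated aerobically 24 h at 37 °C. MIC read by turbidity as the last well showing no growth.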

Staphylococcus aureus [2] = assay: Antibacterial activity against clinical isolate of penicillin-resistant Staphylococcus aureus after 24 hrs by broth microdilution based CLSI method; type: functional
Staphylococcus aureus [3] = assay: Antibacterial activity against methicillin-resistant Staphylococcus aureus ATCC 43300 after 24 hrs by broth microdilution based CLSI method; type: functional; conditions: ATCC 43300, 24 h
Escherichia coli = assay: Antibacterial activity against Escherichia coli ATCC 25922 after 24 hrs by broth microdilution based CLSI method; type: functional; conditions: ATCC 25922, 24 h
Bacillus pumilus = assay: Antibacterial activity against Bacillus pumilus CMCC63202 after 24 hrs by broth microdilution based CLSI method; type: functional; conditions: CMCC63202, 24 h
Bacillus subtilis [4] = assay: Antibacterial activity against Bacillus subtilis ATCC 9372 after 24 hrs by broth microdilution based CLSI method; type: functional; conditions: ATCC 9372, 24 h
Pseudomonas aeruginosa = assay: Antibacterial activity against Pseudomonas aeruginosa ATCC 27853 after 24 hrs by broth microdilution based CLSI method; type: functional; conditions: ATCC 27853, 24 h
Staphylococcus aureus [5] = assay: Antibacterial activity against Staphylococcus aureus ATCC 25923 after 24 hrs by broth microdilution based CLSI method; type: functional; conditions: ATCC 25923, 24 h
HeLa = assay: Cytotoxicity in human HeLa cells assessed as reduction in cell viability after 36 hrs by MTT assay; type: cell-based
In short: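 HeLa cells seeded at 10⁴ cells/well and left overnight, then exposed to compound for 36 h. MTT (5 mg/mL solution) added for 4 h at 37 °C, medium replaced by DMSO for 10 min, absorbance read at 570 nm.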

[6] = molecular target: T1, Cell division protein FtsZ (Bacillus subtilis (strain 168)) (UniProt P17865); assay: Induction of Bacillus subtilis FtsZ polymerization at 10 ug/ml in presence of GTP by microtiter plate-based light-scattering assay
T1 sequence (whole entry): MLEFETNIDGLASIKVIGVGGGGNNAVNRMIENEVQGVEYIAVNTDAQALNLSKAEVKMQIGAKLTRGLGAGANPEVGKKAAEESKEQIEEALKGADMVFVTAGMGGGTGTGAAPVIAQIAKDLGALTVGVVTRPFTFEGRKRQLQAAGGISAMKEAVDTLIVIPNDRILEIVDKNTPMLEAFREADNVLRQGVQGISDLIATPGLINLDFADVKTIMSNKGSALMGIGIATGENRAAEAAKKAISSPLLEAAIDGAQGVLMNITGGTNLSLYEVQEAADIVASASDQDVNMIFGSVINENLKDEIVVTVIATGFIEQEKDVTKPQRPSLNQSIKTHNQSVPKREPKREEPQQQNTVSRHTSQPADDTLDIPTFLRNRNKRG
In short: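 Recombinant purified B. subtilis FtsZ (5 µM) with 1 mM GTP in 50 mM MES, 50 mM KCl, 2 mM magnesium acetate, compound 0–10 µg/mL. Polymerization followed as light scattering (A340) continuously at 25 °C for 30 min. DMSO vehicle and a non-FtsZ control were included.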

Bacillus subtilis [7] = assay: Potency index, ratio of PC190723 MIC to test compound MIC for antibacterial activity against Bacillus subtilis ATCC 9372 after 24 hrs by broth microdilution based CLSI method
Mus musculus = assay: Toxicity in mouse infected with methicillin-resistant Staphylococcus aureus ATCC 43300 assessed as mouse death at 30 mg/kg, ip administered 0.1, 6 hrs postinfection and measured after 1 week; type: organism-based; conditions: in vivo, 168 h
In short: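 KM mice (about 20 g) infected i.v. with 5.4 × 10⁷ CFU MRSA in 0.1 mL saline. Dosing i.p. in vehicle of 1% DMAC, 30% TEG, 7% HPβCD in water (final), with a vehicle-only group. Deaths recorded for one week after bacterial inoculation.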

Staphylococcus aureus [8] = assay: Antibacterial activity against methicillin-resistant Staphylococcus aureus ATCC 43300 infected in mouse assessed as reduction of bacterial burden in blood at 30 mg/kg, ip administered 0.1, 6 hrs postinfection and measured at 24 hrs post last dose; type: functional, organism-based
Staphylococcus aureus [9] = assay: Bactericidal activity against methicillin-resistant Staphylococcus aureus ATCC 43300 incubated for 24 hrs followed by plating onto tryptic soy agar plates and further incubated for 24 hrs by broth microdilution based CLSI method; type: functional; conditions: ATCC 43300, 24 h
In short: (§1)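 MBC taken from the CLSI broth microdilution plates. These held 2-fold serial dilutions from 64 to 0.125 µg/mL in cation-adjusted Mueller-Hinton broth, seeded with log-phase bacteria and incubated aerobically for 24 h at 37 °C. Well aliquots were plated on TSA and colonies counted after 24 h. MBC is the lowest concentration giving a ≥3-log CFU reduction.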

Staphylococcus aureus [10] = assay: Bactericidal activity against Staphylococcus aureus ATCC 25923 incubated for 24 hrs followed by plating onto tryptic soy agar plates and further incubated for 24 hrs by broth microdilution based CLSI method; type: functional; conditions: ATCC 25923, 24 h
Staphylococcus aureus [11] = assay: Bactericidal activity against methicillin-resistant Staphylococcus aureus ATCC 43300 assessed as reduction in viable bacterial count at 8 ug/ml after 24 hrs by time-kill assay; type: functional, organism-based
In short: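 Growing culture diluted to about 10⁶ CFU/mL in CAMH broth containing compound, then shaken at 37 °C. At set times, samples were serially diluted tenfold in CAMH broth and three dilutions plated on TSA. CFU/mL counted after 24 h at 37 °C. Detection limit 10³ CFU/mL. Points are the mean of two independent runs, with SD.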

Staphylococcus aureus [12] = assay: Bactericidal activity against clinical isolate of penicillin-resistant Staphylococcus aureus incubated for 24 hrs followed by plating onto tryptic soy agar plates and further incubated for 24 hrs by broth microdilution based CLSI method; type: functional; in short: as §1

Nc1nonc1C(=O)N/N=C/c1cc(Cl)cc(Cl)c1O
MIC (Staphylococcus aureus [1]): 16 µg/mL (≈ 50.6 µM)

NC(=O)c1c(F)ccc(OCc2nc3cc(Cl)cnc3s2)c1F
MIC (Staphylococcus aureus [2]): 1 µg/mL (≈ 2.81 µM)
MIC (Staphylococcus aureus [3]): 1 µg/mL (≈ 2.81 µM)
MIC (Escherichia coli): > 64 µg/mL
MIC (Bacillus pumilus): 0.5 µg/mL (≈ 1.41 µM)
MIC (Bacillus subtilis [4]): 0.5 µg/mL (≈ 1.41 µM)
MIC (Staphylococcus aureus [1]): 1 µg/mL (≈ 2.81 µM)
MIC (Pseudomonas aeruginosa): > 64 µg/mL
MIC (Staphylococcus aureus [5]): 1 µg/mL (≈ 2.81 µM)

CC(C)(C)c1ccc(-c2cc(COc3ccc(F)c(C(N)=O)c3F)on2)cc1
IC50 (HeLa): > 128 µg/mL
Activity [6]: inactive
MIC (Staphylococcus aureus [2]): 8 µg/mL (≈ 20.7 µM)
MIC (Staphylococcus aureus [3]): 4 µg/mL (≈ 10.4 µM)
MIC (Escherichia coli): > 64 µg/mL
MIC (Bacillus pumilus): 0.25 µg/mL (≈ 0.647 µM)
MIC (Bacillus subtilis [4]): 0.03 µg/mL (≈ 0.0776 µM)
MIC (Pseudomonas aeruginosa): > 64 µg/mL
MIC (Staphylococcus aureus [5]): 8 µg/mL (≈ 20.7 µM)
Ratio (Bacillus subtilis [7]): >16

NC(=O)c1c(F)ccc(OCc2ccccc2)c1F
MIC (Staphylococcus aureus [1]): 32 µg/mL (≈ 122 µM)

NC(=O)c1c(F)ccc(OCc2cc(-c3ccccc3)no2)c1F
MIC (Staphylococcus aureus [2]): > 64 µg/mL
MIC (Staphylococcus aureus [3]): > 64 µg/mL
MIC (Escherichia coli): > 64 µg/mL
MIC (Bacillus pumilus): > 64 µg/mL
MIC (Bacillus subtilis [4]): 64 µg/mL (≈ 194 µM)
MIC (Pseudomonas aeruginosa): > 64 µg/mL
MIC (Staphylococcus aureus [5]): > 64 µg/mL

Cc1c(COc2ccc(F)c(C(N)=O)c2F)noc1-c1ccc(C(C)(C)C)cc1
MIC (Staphylococcus aureus [2]): > 64 µg/mL
MIC (Staphylococcus aureus [3]): > 64 µg/mL
MIC (Escherichia coli): > 64 µg/mL
MIC (Bacillus pumilus): 1 µg/mL (≈ 2.5 µM)
MIC (Bacillus subtilis [4]): 0.5 µg/mL (≈ 1.25 µM)
MIC (Pseudomonas aeruginosa): > 64 µg/mL
MIC (Staphylococcus aureus [5]): > 64 µg/mL

CC(C)(C)c1ccc(-c2cc(CCOc3ccc(F)c(C(N)=O)c3F)no2)cc1
MIC (Staphylococcus aureus [2]): > 64 µg/mL
MIC (Staphylococcus aureus [3]): > 64 µg/mL
MIC (Escherichia coli): > 64 µg/mL
MIC (Bacillus pumilus): > 64 µg/mL
MIC (Bacillus subtilis [4]): > 64 µg/mL
MIC (Pseudomonas aeruginosa): > 64 µg/mL
MIC (Staphylococcus aureus [5]): > 64 µg/mL

CC(=O)NC[C@H]1CN(c2ccc(N3CCOCC3)c(F)c2)C(=O)O1 [LINEZOLID]
MIC (Staphylococcus aureus [3]): 1 µg/mL (≈ 2.96 µM)
Activity (Mus musculus): Non-Toxic
MIC (Escherichia coli): > 64 µg/mL
Activity (Staphylococcus aureus [8]): Active
MIC (Bacillus pumilus): 1 µg/mL (≈ 2.96 µM)
MIC (Bacillus subtilis [4]): 1 µg/mL (≈ 2.96 µM)
MBC (Staphylococcus aureus [9]): 32 µg/mL (≈ 94.9 µM)
MIC (Pseudomonas aeruginosa): > 64 µg/mL
MBC (Staphylococcus aureus [10]): 32 µg/mL (≈ 94.9 µM)
Activity (Staphylococcus aureus [11]): Active
MBC (Staphylococcus aureus [12]): 32 µg/mL (≈ 94.9 µM)
